Reference: ChEMBL document CHEMBL4229446, “Development of Novel Monoamine Oxidase-B (MAO-B) Inhibitors with Reduced Blood-Brain Barrier Permeability for the Potential Management of Noncentral Nervous System (CNS) Diseases” (J Med Chem, 2018)

How the values were obtained:
Mus musculus [1] = assay: Acute toxicity in C57BL/6 mouse assessed as piloerection at 10.8 mg/kg, iv after 1 hr post-injection; format: organism-based; conditions: in vivo
Mus musculus [2] = assay: Acute toxicity in C57BL/6 mouse assessed as piloerection at 10.8 mg/kg, po after 1 hr post-injection; format: organism-based; conditions: in vivo
[3] = Metabolic stability in mouse plasma assessed as parent compound remaining at 5 uM after 4 hrs by UPLC-MS/MS analysis; format: ADME, cell-free; conditions: read-out: Stability
Method in brief: (§1)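 Compound at 5 μM was incubated in mouse or human plasma at 37 °C with shaking. Sampled at 0, 5, 15, 30, 60, 120 and 240 min and stopped with ice-cold acetonitrile/0.1% formic acid containing internal standard. Supernatants analysed by UPLC-MS/MS for parent remaining. Run in triplicate.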

[4] = Apparent half-life of the terminal disposition phase in C57BL/6 mouse brain at 10.8 mg/kg, iv administered as single dose measured 24 hrs by UPLC-MS/MS analysis; format: ADME, organism-based; conditions: read-out: t1/2 lambda z (converted)
Method in brief: (§2)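 21 animals dosed at 0 min, 3 sacrificed at each of 0, 5, 15, 30 min, 1, 4 and 24 h. Plasma was extracted by protein precipitation with phospholipid removal. Brain was weighed, bead-homogenised in 50 mM ammonium formate and extracted in acidified organic solvent. Quantified by UPLC-MS/MS (MRM). Brain ng/g taken as ng/mL. Parameters came from noncompartmental analysis. Kp = AUClast brain/plasma.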

[5] = Ratio of AUClast in brain to plasma in C57BL/6 mouse at 10.8 mg/kg, iv administered as single dose measured 24 hrs by UPLC-MS/MS analysis; format: ADME, organism-based; method in brief: as §2
Mus musculus [6] = assay: Acute toxicity in C57BL/6 mouse assessed as lethargy at 10.8 mg/kg, iv after 1 hr post-injection; format: organism-based; conditions: in vivo
[7] = AUClast in C57BL/6 mouse plasma at 10.8 mg/kg, iv administered as single dose measured 24 hrs by UPLC-MS/MS analysis; format: ADME, organism-based; set-up: dose 10.8 mg/kg, route intravenous, time 0 - last
Method in brief: (§3)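 Plasma extracted by protein precipitation/phospholipid removal; brain weighed, homogenised in 50 mM ammonium formate, extracted in acidified organic solvent, ng/g taken as ng/mL. Quantified by UPLC-MS/MS (MRM); parameters by noncompartmental analysis.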

Mus musculus [8] = assay: Acute toxicity in C57BL/6 mouse assessed as piloerection at 10.8 mg/kg, sc after 1 hr post-injection; format: organism-based; conditions: in vivo
[9] = Metabolic stability in mouse liver microsomes assessed as parent compound remaining at 1 uM after 60 mins by UPLC-MS/MS analysis; format: ADME, microsome; conditions: microsomes, 1 h, 1 µM
Method in brief: (§4)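 Compound at 1 μM with 0.5 mg/mL mouse or human liver microsomes in 100 mM potassium phosphate pH 7.4, 3.3 mM MgCl2, 1 mM NADPH, at 37 °C. Started with NADPH; minus-NADPH control run. Stopped at 0, 5, 15, 30, 45 and 60 min with acetonitrile/formic acid plus internal standard. Parent remaining by UPLC-MS/MS, in triplicate.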

Mus musculus [10] = assay: Acute toxicity in C57BL/6 mouse assessed as lethargy at 10.8 mg/kg, po after 1 hr post-injection; format: organism-based; conditions: in vivo
[11] = Metabolic stability in human plasma assessed as parent compound remaining at 5 uM after 4 hrs by UPLC-MS/MS analysis; format: ADME, cell-free; conditions: read-out: Stability; method in brief: as §1
[12] = Apparent half-life of the terminal disposition phase in C57BL/6 mouse plasma at 10.8 mg/kg, iv administered as single dose measured 24 hrs by UPLC-MS/MS analysis; format: ADME, organism-based; conditions: read-out: t1/2 lambda z (converted); method in brief: as §3
[13] = Cmax in C57BL/6 mouse plasma at 10.8 mg/kg, iv administered as single dose measured 24 hrs by UPLC-MS/MS analysis; format: ADME, organism-based; set-up: dose 10.8 mg/kg, route intravenous; method in brief: as §3
Mus musculus [14] = assay: Acute toxicity in C57BL/6 mouse assessed as lethargy at 10.8 mg/kg, sc after 1 hr post-injection; format: organism-based; conditions: in vivo
[15] = AUClast in C57BL/6 mouse brain at 10.8 mg/kg, iv administered as single dose measured 24 hrs by UPLC-MS/MS analysis; format: ADME, organism-based; set-up: dose 10.8 mg/kg, route intravenous, time 0 - last; method in brief: as §2
[16] = Tmax in C57BL/6 mouse brain at 10.8 mg/kg, iv administered as single dose measured 24 hrs by UPLC-MS/MS analysis; format: ADME, organism-based; method in brief: as §3
[17] = Cmax in C57BL/6 mouse brain at 10.8 mg/kg, iv administered as single dose measured 24 hrs by UPLC-MS/MS analysis; format: ADME, organism-based; set-up: dose 10.8 mg/kg, route intravenous; method in brief: as §2
[18] = Tmax in C57BL/6 mouse plasma at 10.8 mg/kg, iv administered as single dose measured 24 hrs by UPLC-MS/MS analysis; format: ADME, organism-based; method in brief: as §3
[19] = Metabolic stability in human liver microsomes assessed as parent compound remaining at 1 uM after 60 mins by UPLC-MS/MS analysis; format: ADME, microsome; conditions: microsomes, 1 h, 1 µM; method in brief: as §4

With `C#CCN(C)[C@H](C)Cc1ccccc1` [SELEGILINE] the Activity (Mus musculus [1]) was “Toxic”, the Activity (Mus musculus [2]) was “Toxic” and the remaining at 4 h, 5 µM [3] was 61%. For the same compound, the half-life [4] was 17.4 min, the Kp at 24 h [5] was 5.73 and the Activity (Mus musculus [6]) was “Toxic”. For the same compound, the AUC(0-t) at 24 h [7] was 242 ng·h/mL, the Activity (Mus musculus [8]) was “Toxic” and the Stability [9] was “Unstable”. The Activity (Mus musculus [10]) was “Toxic”, the remaining at 4 h, 5 µM [11] was 55% and the half-life [12] was 33.6 min. The Cmax [13] was 569 ng/mL, the Activity (Mus musculus [14]) was “Toxic” and the AUC(0-t) at 24 h [15] was 1390 ng·h/mL. It also gave a Tmax [16] of 5 min, a Cmax [17] of 4220 ng/mL and a Tmax [18] of 5 min. The Stability [19] was “Unstable”.
